pIC50, pKi: −log10 of the molar value. Calls of active or inactive are those of the source.
Tests used:
[1] = Inhibition of c-terminally truncated N-terminal 8xHis-tagged human Bcl-xL deletion mutant expressed in Escherichia coli BL21 (DE3) after 2 hrs by fluorescence polarization assay
[2] = biological target: T1, Apoptosis regulator Bcl-2 (Homo sapiens, UniProt P10415)
[3] = biological target: T1, Apoptosis regulator Bcl-2; test: Inhibition of N-terminal 6xHis-tagged human Bcl-2 expressed in Escherichia coli BL21 (DE3) after 2 hrs by fluorescence polarization assay
[4] = Antitumor activity against human NCI-H146 cells xenografted in SCID mouse assessed as tumor free incidence at 25 mg/kg, iv measured on day 58 post tumor implantation; assay type: functional
Outline: (§1)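 SCID mice bearing H146 xenografts randomized at 40–110 mm3 tumor volume (mean 70 mm3), 8 per group. Dosed intravenously, daily, 5 days a week for 2 weeks, with a vehicle control group. Tumor size and body weight measured 3 times weekly during dosing and twice weekly afterwards. Tumor volumes reported as mean ± SEM.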

[5] = tested on: NCI-H146; test: Antitumor activity against human NCI-H146 cells xenografted in SCID mouse assessed as tumor regression at 25 mg/kg, iv administered 5 days per week for 2 weeks; assay type: functional, organism-based; parameters: dose 25 mg/kg; outline: as §1
[6] = tested on: NCI-H146; test: Induction of apoptosis in human NCI-H146 cells xenografted in SCID mouse assessed as caspase 3 cleavage at 25 mg/kg, iv after 3 to 24 hrs by Western blot analysis; assay type: functional, organism-based; parameters: dose 25 mg/kg
Outline: (§2)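 SCID mice bearing H146 xenografts (100–200 mm3) received one i.v. dose, with a vehicle control group. Tumors harvested at 3, 6 and 24 h. PARP cleavage and caspase-3 cleavage assessed by Western blot.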

[7] = tested on: NCI-H146; test: Induction of apoptosis in human NCI-H146 cells xenografted in SCID mouse assessed as PARP cleavage at 25 mg/kg, iv after 3 to 6 hrs by Western blot analysis; assay type: functional, organism-based; parameters: dose 25 mg/kg; outline: as §2
[8] = tested on: Mus musculus; test: Toxicity in SCID mouse assessed as body weight loss at 50 mg/kg, iv administered 5 days per week for 2 weeks relative to vehicle-treated control; assay type: organism-based; parameters: dose 50 mg/kg, route intravenous; conditions: in vivo
Outline: (§3)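 Tolerability tested in SCID mice given daily i.v. doses, 5 days a week for 2 weeks. Body weight loss tracked against a 10% threshold.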

[9] = tested on: Mus musculus; test: Toxicity in SCID mouse assessed as body weight loss at 25 mg/kg, iv administered 5 days per week for 2 weeks relative to vehicle-treated control; assay type: organism-based; parameters: dose 25 mg/kg, route intravenous; conditions: in vivo; outline: as §3
[10] = tested on: NCI-H146; test: Antitumor activity against human NCI-H146 cells xenografted in SCID mouse assessed as tumor free incidence at 25 mg/kg, iv measured on day 47 post tumor implantation; assay type: functional, organism-based; parameters: dose 25 mg/kg; outline: as §1
[11] = Toxicity in iv dosed SCID mouse administered 5 days per week for 2 weeks; assay type: organism-based; conditions: in vivo
[12] = tested on: NCI-H146; test: Induction of apoptosis in human NCI-H146 cells assessed as caspase 3 activation at 10 nM after 24 hrs by Western blot analysis; assay type: functional, cell-based
Outline: (§4)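 H146 cells treated for 24 hr, then lysed on ice for 20 min in RIPA buffer with PMSF and protease inhibitors. Cleared lysates normalized by protein assay and run on 4–20% SDS-PAGE, then blotted to PVDF. Probed with rabbit antibodies to PARP and caspase-3 (cleaved forms detected), GAPDH as loading control, with HRP chemiluminescence detection.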

[13] = tested on: NCI-H146; test: Induction of apoptosis in human NCI-H146 cells assessed as PARP cleavage at 10 nM after 24 hrs by Western blot analysis; assay type: functional, cell-based; outline: as §4
[14] = tested on: NCI-H146; test: Induction of apoptosis in human NCI-H146 cells assessed as cell viability at 10 nM after 24 hrs by trypan blue exclusion assay; assay type: functional; conditions: NCI-H146, 24 h, read-out: Activity
Outline: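 H146 small-cell lung cancer cells exposed to serial compound concentrations for 24 hr, then collected and stained with trypan blue. Blue-stained or morphologically unhealthy cells were scored as dead, with at least 100 cells counted per sample.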

[15] = tested on: NCI-H146; test: Induction of apoptosis in human NCI-H146 cells assessed as cell viability after 24 hrs by trypan blue exclusion assay; assay type: functional, cell-based
Outline: (§5)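 H146 cells exposed to a range of compound concentrations for 24 hr, then harvested and stained with trypan blue. Cells staining blue or looking morphologically unhealthy were scored as dead. At least 100 cells counted per sample.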

[16] = Cytotoxicity against human NCI-H146 cells assessed as growth inhibition after 4 days by WST-8 assay; assay type: functional, cell-based; conditions: NCI-H146, 96 h
[17] = tested on: NCI-H1417; test: Cytotoxicity against human H1417 cells assessed as growth inhibition after 4 days by WST-8 assay; assay type: functional, cell-based; conditions: NCI-H1417, 96 h
[18] = tested on: NCI-H146; test: Induction of apoptosis in human NCI-H146 cells assessed as caspase 3 activation at 30 nM after 24 hrs by Western blot analysis; assay type: functional, cell-based; outline: as §4
[19] = tested on: NCI-H146; test: Induction of apoptosis in human NCI-H146 cells assessed as PARP cleavage at 30 nM after 24 hrs by Western blot analysis; assay type: functional, cell-based; outline: as §4
[20] = tested on: NCI-H146; test: Induction of apoptosis in human NCI-H146 cells assessed as cell viability at 30 to 100 nM after 24 hrs by trypan blue exclusion assay; assay type: functional; outline: as §5

T1 sequence (P10415 whole entry): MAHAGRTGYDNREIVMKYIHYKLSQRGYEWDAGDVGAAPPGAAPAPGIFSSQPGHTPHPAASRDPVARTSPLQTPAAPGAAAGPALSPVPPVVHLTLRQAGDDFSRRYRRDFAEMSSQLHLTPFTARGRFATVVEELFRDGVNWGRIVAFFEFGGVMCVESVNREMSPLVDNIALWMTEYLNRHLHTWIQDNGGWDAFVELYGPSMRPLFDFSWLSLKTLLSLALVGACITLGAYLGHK

Row | SMILES | pIC50 [1] | pKi [2] | pIC50 [3] | further results
1 | Cc1c(C(=O)O)c(-c2cccc(N3CCN(c4ccc(NS(=O)(=O)c5ccc(N[C@H](CCN6CCOCC6)CSc6ccccc6)c(S(=O)(=O)C(F)(F)F)c5)cc4)CC3)c2)c(-c2ccc(Cl)cc2)n1C | 7.97 | 7.85 | 7.26 | 
2 | Cc1c(C(=O)NCCCN2CCN(C)CC2)c(-c2cccc(N3CCN(c4ccc(NS(=O)(=O)c5cccc(F)c5)cc4)CC3)c2)c(-c2ccc(Cl)cc2)n1C | 5.88 |  |  | 
3 | COc1cccc(S(=O)(=O)Nc2ccc(N3CCN(c4cccc(-c5c(C(=O)NCCCN6CCN(C)CC6)c(C)n(C)c5-c5ccc(Cl)cc5)c4)CC3)cc2)c1 | 5.66 |  |  | 
4 | CCS(=O)(=O)c1cccc(S(=O)(=O)Nc2ccc(N3CCN(c4cccc(-c5c(C(=O)NCCCN6CCN(C)CC6)c(C)n(C)c5-c5ccc(Cl)cc5)c4)CC3)cc2)c1 | 6.02 |  |  | 
5 | CCn1c(C)c(C(=O)O)c(-c2cccc(N3CCN(c4ccc(NS(=O)(=O)c5ccc(N[C@H](CCN6CCC(O)CC6)CSc6ccccc6)c(S(=O)(=O)C(F)(F)F)c5)cc4)CC3)c2)c1-c1ccc(Cl)cc1 | 8.22 | 8.92 | 8.27 | Activity [4]: 71%; Activity [5]: Active; Activity [6]: Active; Activity [7]: Active; Activity [8]: > 10%; Activity [9]: < 10%; Activity [10]: Active; MTD at 2 weeks [11]: 25 mg/kg; Activity [12]: Active; Activity [13]: Active; viability at 0.01 µM [14]: > 50%; Activity [15]: Dose-dependent effect; pIC50 [16]: 7.66; pIC50 [17]: 7.68
6 | Cc1c(C(=O)O)c(-c2cccc(N3CCN(c4ccc(NS(=O)(=O)c5ccc(N[C@H](CCN6CCCCC6)CSc6ccccc6)c(S(=O)(=O)C(F)(F)F)c5)cc4)CC3)c2)c(-c2ccc(Cl)cc2)n1C | 7.92 | 8.42 | 7.81 | pIC50 [16]: 6.88; pIC50 [17]: 6.77
7 | Cc1c(C(=O)O)c(-c2cccc(N3CCN(c4ccc(NS(=O)(=O)c5ccc(N[C@H](CCN6CCC6)CSc6ccccc6)c(S(=O)(=O)C(F)(F)F)c5)cc4)CC3)c2)c(-c2ccc(Cl)cc2)n1C | 7.78 | 8.77 | 8.12 | pIC50 [16]: 7.07; pIC50 [17]: 6.90
8 | Cc1cccc(S(=O)(=O)Nc2ccc(N3CCN(c4cccc(-c5c(C(=O)NCCCN6CCN(C)CC6)c(C)n(C)c5-c5ccc(Cl)cc5)c4)CC3)cc2)c1 | 5.70 |  |  | 
9 | Cc1c(C(=O)NCCCN2CCN(C)CC2)c(-c2cccc(N3CCN(c4ccc(NS(=O)(=O)c5cccc(C(C)(C)C)c5)cc4)CC3)c2)c(-c2ccc(Cl)cc2)n1C | 6.13 |  |  | 
10 | Cc1c(C(=O)NCCCN2CCN(C)CC2)c(-c2cccc(N3CCN(c4ccc(NS(=O)(=O)c5cccc(Cl)c5)cc4)CC3)c2)c(-c2ccc(Cl)cc2)n1C | 5.97 |  |  | 
11 | Cc1c(C(=O)NCCCN2CCN(C)CC2)c(-c2cccc(N3CCN(c4ccc(NS(=O)(=O)c5cccc(Br)c5)cc4)CC3)c2)c(-c2ccc(Cl)cc2)n1C | 6.30 |  |  | 
12 | Cc1c(C(=O)NCCCN2CCN(C)CC2)c(-c2cccc(N3CCN(c4ccc(NS(=O)(=O)c5ccccc5)cc4)CC3)c2)c(-c2ccc(Cl)cc2)n1C | 5.43 |  |  | 
13 | CCCn1c(C)c(C(=O)O)c(-c2cccc(N3CCN(c4ccc(NS(=O)(=O)c5ccc(N[C@H](CCN6CCC(O)CC6)CSc6ccccc6)c(S(=O)(=O)C(F)(F)F)c5)cc4)CC3)c2)c1-c1ccc(Cl)cc1 | 8.09 | 8.12 | 7.52 | pIC50 [16]: 6.89; pIC50 [17]: 6.98
14 | CC1(C)CCC(c2ccc(Cl)cc2)=C(CN2CCN(c3ccc(C(=O)NS(=O)(=O)c4ccc(N[C@H](CCN5CCOCC5)CSc5ccccc5)c(S(=O)(=O)C(F)(F)F)c4)cc3)CC2)C1 [NAVITOCLAX] |  |  |  | Activity [18]: Active; Activity [19]: Active; Activity [20]: >50%; Activity [15]: Dose-dependent effect
15 | Cc1c(C(=O)NCCCN2CCN(C)CC2)c(-c2cccc(N3CCN(c4ccc(NS(=O)(=O)c5cccc([N+](=O)[O-])c5)cc4)CC3)c2)c(-c2ccc(Cl)cc2)n1C | 6.88 |  |  | 
16 | Cc1c(C(=O)NCCCN2CCN(C)CC2)c(-c2cccc(N3CCN(c4ccc(NS(=O)(=O)c5cccc(S(C)(=O)=O)c5)cc4)CC3)c2)c(-c2ccc(Cl)cc2)n1C | 5.72 |  |  | 
17 | Cc1c(C(=O)NCCCN2CCN(C)CC2)c(-c2cccc(N3CCN(c4ccc(NS(=O)(=O)c5cccc(S(=O)(=O)C6CC6)c5)cc4)CC3)c2)c(-c2ccc(Cl)cc2)n1C | 5.99 |  |  | 
18 | CCOc1cccc(S(=O)(=O)Nc2ccc(N3CCN(c4cccc(-c5c(C(=O)NCCCN6CCN(C)CC6)c(C)n(C)c5-c5ccc(Cl)cc5)c4)CC3)cc2)c1 | 5.44 |  |  | 
19 | CN(C)CC[C@H](CSc1ccccc1)Nc1ccc(S(=O)(=O)NC(=O)c2ccc(N3CCN(Cc4ccccc4-c4ccc(Cl)cc4)CC3)cc2)cc1[N+](=O)[O-] [ABT 737] |  |  |  | Activity [20]: >50%; Activity [15]: Dose-dependent effect

Second part, led by results:

Row | pIC50 [1] | pKi [2] | pIC50 [3] | SMILES | further results
20 | 8.29 | 8.68 | 8.04 | Cc1c(C(=O)O)c(-c2cccc(N3CCN(c4ccc(NS(=O)(=O)c5ccc(N[C@H](CCN(C)C)CSc6ccccc6)c(S(=O)(=O)C(F)(F)F)c5)cc4)CC3)c2)c(-c2ccc(Cl)cc2)n1C | 
21 | 5.78 |  |  | Cc1c(C(=O)NCCCN2CCN(C)CC2)c(-c2cccc(N3CCN(c4ccc(NS(=O)(=O)c5cccc(OC(F)(F)F)c5)cc4)CC3)c2)c(-c2ccc(Cl)cc2)n1C | 
22 | 5.98 |  |  | Cc1c(C(=O)NCCCN2CCN(C)CC2)c(-c2cccc(N3CCN(c4ccc(NS(=O)(=O)c5cccc(OC(C)C)c5)cc4)CC3)c2)c(-c2ccc(Cl)cc2)n1C | 
23 | 7.97 | 8.74 | 8.08 | Cc1c(C(=O)O)c(-c2cccc(N3CCN(c4ccc(NS(=O)(=O)c5ccc(N[C@H](CCN6CCCC6)CSc6ccccc6)c(S(=O)(=O)C(F)(F)F)c5)cc4)CC3)c2)c(-c2ccc(Cl)cc2)n1C | pIC50 [16]: 7.06; pIC50 [17]: 6.97
24 | 7.98 | 8.77 | 8.11 | Cc1c(C(=O)O)c(-c2cccc(N3CCN(c4ccc(NS(=O)(=O)c5ccc(N[C@H](CCN6CC(O)C6)CSc6ccccc6)c(S(=O)(=O)C(F)(F)F)c5)cc4)CC3)c2)c(-c2ccc(Cl)cc2)n1C | pIC50 [16]: 6.62; pIC50 [17]: 6.52
25 |  | > 9.00 |  | Cc1c(C(=O)O)c(-c2cccc(N3CCN(c4ccc(NS(=O)(=O)c5ccc(N[C@H](CCN(C)C)CSc6ccccc6)c([N+](=O)[O-])c5)cc4)CC3)c2)c(-c2ccc(Cl)cc2)n1C | 
26 | 5.71 |  |  | CCc1cccc(S(=O)(=O)Nc2ccc(N3CCN(c4cccc(-c5c(C(=O)NCCCN6CCN(C)CC6)c(C)n(C)c5-c5ccc(Cl)cc5)c4)CC3)cc2)c1 | 
27 | 7.66 | 8.34 | 7.73 | Cc1c(C(=O)O)c(-c2cccc(N3CCN(c4ccc(NS(=O)(=O)c5ccc(N[C@H](CCN6CCC(C)(O)CC6)CSc6ccccc6)c(S(=O)(=O)C(F)(F)F)c5)cc4)CC3)c2)c(-c2ccc(Cl)cc2)n1C | pIC50 [16]: 6.77; pIC50 [17]: 6.75
28 | 8.20 | 7.70 | 7.11 | CCCCn1c(C)c(C(=O)O)c(-c2cccc(N3CCN(c4ccc(NS(=O)(=O)c5ccc(N[C@H](CCN6CCC(O)CC6)CSc6ccccc6)c(S(=O)(=O)C(F)(F)F)c5)cc4)CC3)c2)c1-c1ccc(Cl)cc1 | pIC50 [16]: 6.89; pIC50 [17]: 7.01
